{
  "source": "ChEMBL document CHEMBL1255462",
  "about": "“Antiviral activity of a small-molecule inhibitor of filovirus infection” (Antimicrob Agents Chemother, 2010)",
  "key": {"Ebolavirus [1]": {"test_system": "Ebolavirus", "assay": "Antiviral activity against Ebola-like viruses infected in C57BL/6 mouse kidney assessed as reduction in viral burden at 10 mg/kg, ip single dose", "type": "functional", "settings": "route intraperitoneal"}, "[2]": {"assay": "Antiviral activity against Lake Victoria marburgvirus - Ravn in overnight pretreated african green monkey Vero E6 cells after 48 hrs by standard virus yield reduction assay", "type": "functional, cell-based", "settings": "Kenya, 1987, Vero"}, "[3]": {"assay": "Antiviral activity against Lake Victoria marburgvirus - Ci67 in overnight pretreated african green monkey Vero E6 cells at 10 uM after 48 hrs by standard virus yield reduction assay", "type": "functional", "set-up": "scale not given: the % may be the effect or the level left"}, "Marburgvirus [4]": {"test_system": "Marburgvirus", "assay": "Antiviral activity against Marburgvirus infected in BALB/C mouse assessed as protection against virus challenge at 10 mg/kg, ip measured for 14 days", "type": "functional, organism-based", "set-up": "dose 10 mg/kg", "method_in_brief": "(§1)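 Compound given once i.p. in 0.9% saline at day 1 postinfection, with vehicle-treated controls. Health and mortality recorded twice daily for 14 days. Animals surviving 14 days were scored as protected, and survival curves were compared by Kaplan-Meier analysis.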"}, "Ebolavirus [5]": {"test_system": "Ebolavirus", "assay": "Antiviral activity against Ebola-like viruses infected in C57BL/6 mouse assessed as serum aspartate aminotransferase at 10 mg/kg, ip after 24 hrs measured on 6 days postinfection", "type": "functional", "settings": "route intraperitoneal", "method_in_brief": "(§2)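 C57BL/6 mice received 10 mg/kg i.p. in saline, or vehicle, 24 h postinfection. Five mice per group were sacrificed on days 2, 4 and 6. Serum was frozen at -70°C until all samples were collected, then assayed for ALT, AST and ALP (U/liter). Values are group means compared with vehicle.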"}, "Ebolavirus [6]": {"test_system": "Ebolavirus", "assay": "Antiviral activity against Ebola-like viruses infected in C57BL/6 mouse assessed as serum aspartate aminotransferase at 10 mg/kg, ip after 24 hrs measured on 4 days postinfection", "type": "functional", "settings": "route intraperitoneal", "method_in_brief": "as §2"}, "[7]": {"assay": "Cytotoxicity against human A549 cells after 72 hrs", "type": "cell-based", "method_in_brief": "(§3)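 Confluent monolayers were treated in triplicate with serially diluted compound at 0.0018 to 320 µM for 72 h. Viability was read by CellTiter Glo luminescence, and CC50 was determined.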"}, "Ebolavirus [8]": {"test_system": "Ebolavirus", "assay": "Antiviral activity against Ebola-like viruses infected in C57BL/6 mouse assessed as serum alanine aminotransferase at 10 mg/kg, ip after 24 hrs measured on 4 days postinfection", "type": "functional", "settings": "route intraperitoneal", "method_in_brief": "as §2"}, "[9]": {"assay": "Cytotoxicity against african green monkey Vero E6 cells after 72 hrs", "type": "cell-based", "settings": "chlorocebus sabaeus", "method_in_brief": "as §3"}, "Ebolavirus [10]": {"test_system": "Ebolavirus", "assay": "Antiviral activity against Ebola-like viruses infected in C57BL/6 mouse assessed as serum alkaline phosphatase at 10 mg/kg, ip after 24 hrs measured on 4 days postinfection", "type": "functional", "settings": "route intraperitoneal", "method_in_brief": "as §2"}, "Ebolavirus [11]": {"test_system": "Ebolavirus", "assay": "Antiviral activity against Zaire ebolavirus expressing GFP in african green monkey Vero E6 cells at >=0.8 uM after 48 hrs by standard plaque assay", "type": "functional"}, "Ebolavirus [12]": {"test_system": "Ebolavirus", "assay": "Antiviral activity against Sudan ebolavirus expressing GFP in african green monkey Vero E6 cells after 48 hrs by standard plaque assay", "type": "functional, cell-based", "settings": "Orthoebolavirus"}, "Marburgvirus [13]": {"test_system": "Marburgvirus", "assay": "Antiviral activity against Marburgvirus infected in BALB/C mouse assessed as protection against virus challenge at 5 mg/kg, ip administered 1 day postinfection", "type": "functional", "settings": "route intraperitoneal", "method_in_brief": "as §1"}, "Ebolavirus [14]": {"test_system": "Ebolavirus", "assay": "Antiviral activity against Ebola-like viruses infected in C57BL/6 mouse assessed as increase in mouse survival at 5 mg/kg, ip single injection", "type": "functional", "settings": "route intraperitoneal", "method_in_brief": "as §1"}, "Ebolavirus [15]": {"test_system": "Ebolavirus", "assay": "Antiviral activity against Ebola-like viruses infected in C57BL/6 mouse liver assessed as reduction in viral burden at 10 mg/kg, ip single dose", "type": "functional", "settings": "route intraperitoneal"}, "Ebolavirus [16]": {"test_system": "Ebolavirus", "assay": "Antiviral activity against Ebola-like viruses infected in C57BL/6 mouse assessed as serum aspartate aminotransferase at 10 mg/kg, ip after 24 hrs measured on 2 days postinfection", "type": "functional", "settings": "route intraperitoneal", "method_in_brief": "as §2"}, "Mus musculus [17]": {"test_system": "Mus musculus", "assay": "Toxicity in Ebola-like viruses infected in C57BL/6 mouse spleen assessed as mild lymphocytolysis at 10 mg/kg, ip single dose measured after 4 days", "type": "organism-based", "set-up": "dose 10 mg/kg, route intraperitoneal", "settings": "in vivo, 96 h"}, "Ebolavirus [18]": {"test_system": "Ebolavirus", "assay": "Antiviral activity against Ebola-like viruses infected in C57BL/6 mouse assessed as serum alkaline phosphatase at 10 mg/kg, ip after 24 hrs measured on 2 days postinfection", "type": "functional", "settings": "route intraperitoneal", "method_in_brief": "as §2"}, "[19]": {"assay": "Cytotoxicity against human HEK293 cells after 72 hrs", "type": "cell-based", "method_in_brief": "as §3"}, "[20]": {"assay": "Cytotoxicity against human Hep2 cells after 72 hrs", "type": "cell-based, HEp-2", "method_in_brief": "as §3"}, "[21]": {"assay": "Antiviral activity against Lake Victoria marburgvirus - Ravn in overnight pretreated african green monkey Vero E6 cells at 25 uM after 48 hrs by standard virus yield reduction assay", "type": "functional", "set-up": "scale not given: the % may be the effect or the level left"}, "Ebolavirus [22]": {"test_system": "Ebolavirus", "assay": "Antiviral activity against Ebola-like viruses infected in C57BL/6 mouse assessed as serum alkaline phosphatase at 10 mg/kg, ip after 24 hrs measured on 6 days postinfection", "type": "functional", "settings": "route intraperitoneal", "method_in_brief": "as §2"}, "Ebolavirus [23]": {"test_system": "Ebolavirus", "assay": "Antiviral activity against Ebola-like viruses infected in C57BL/6 mouse assessed as serum alanine aminotransferase at 10 mg/kg, ip after 24 hrs measured on 6 days postinfection", "type": "functional", "settings": "route intraperitoneal", "method_in_brief": "as §2"}, "[24]": {"assay": "Cytotoxicity against human PBMC after 72 hrs", "type": "cell-based", "settings": "PBMC (peripheral blood mononuclear cells)"}, "Ebolavirus [25]": {"test_system": "Ebolavirus", "assay": "Antiviral activity against Ebola-like viruses infected in C57BL/6 mouse spleen assessed as reduction in viral burden at 10 mg/kg, ip single dose", "type": "functional", "settings": "route intraperitoneal"}, "Ebolavirus [26]": {"test_system": "Ebolavirus", "assay": "Antiviral activity against Zaire ebolavirus expressing GFP in african green monkey Vero E6 cells after 48 hrs by standard plaque assay", "type": "functional, cell-based"}, "Mus musculus [27]": {"test_system": "Mus musculus", "assay": "Toxicity in Ebola-like viruses infected in C57BL/6 mouse assessed as mild hepatitis with hepatocellular necrosis at 10 mg/kg, ip single dose measured after 4 days", "type": "organism-based", "set-up": "dose 10 mg/kg, route intraperitoneal", "settings": "in vivo, 96 h"}, "[28]": {"assay": "Cytotoxicity against MDCK cells after 72 hrs", "type": "cell-based, Canis lupus familiaris", "settings": "dog", "method_in_brief": "as §3"}, "Ebolavirus [29]": {"test_system": "Ebolavirus", "assay": "Antiviral activity against Ebola-like viruses infected in C57BL/6 mouse assessed as serum alanine aminotransferase at 10 mg/kg, ip after 24 hrs measured on 2 days postinfection", "type": "functional", "settings": "route intraperitoneal", "method_in_brief": "as §2"}, "[30]": {"assay": "Antiviral activity against Lake Victoria marburgvirus - Ci67 in overnight pretreated african green monkey Vero E6 cells after 48 hrs by standard virus yield reduction assay", "type": "functional"}},
  "note": "Calls of active or inactive are those of the source. The rule behind the calls is not given here.",
  "data": [
    {"smiles": "N=C(N)c1ccc2oc(/C=C/c3nc4cc(C(=N)N)ccc4[nH]3)cc2c1", "values": [
      {"measurement": "log10cfu", "setting": "Ebolavirus [1]", "value": 1},
      {"measurement": "EC50", "setting": "[2]", "value": 2500, "unit": "nM"},
      {"measurement": "Activity", "setting": "[3]", "value": ">90", "unit": "%"},
      {"measurement": "Activity", "setting": "Marburgvirus [4]", "value": "Active"},
      {"measurement": "Activity", "setting": "Ebolavirus [5]", "value": 207, "unit": "U/L"},
      {"measurement": "Activity", "setting": "Ebolavirus [6]", "value": 54, "unit": "U/L"},
      {"measurement": "CC50 at 72 h", "setting": "[7]", "value": "≥ 50", "unit": "µM"},
      {"measurement": "Activity", "setting": "Ebolavirus [8]", "value": 23, "unit": "U/L"},
      {"measurement": "CC50 at 72 h", "setting": "[9]", "value": "≥ 50", "unit": "µM"},
      {"measurement": "Activity", "setting": "Ebolavirus [10]", "value": 65, "unit": "U/L"},
      {"measurement": "inhibition (INH)", "setting": "Ebolavirus [11]", "value": ">=0.8%"},
      {"measurement": "EC50", "setting": "Ebolavirus [12]", "value": 420, "unit": "nM"},
      {"measurement": "EC90", "setting": "Ebolavirus [12]", "value": 960, "unit": "nM"},
      {"measurement": "Activity", "setting": "Marburgvirus [13]", "value": 40, "unit": "%"},
      {"measurement": "Activity", "setting": "Ebolavirus [14]", "value": 60, "unit": "%"},
      {"measurement": "log10cfu", "setting": "Ebolavirus [15]", "value": 1},
      {"measurement": "Activity", "setting": "Ebolavirus [16]", "value": 237, "unit": "U/L"},
      {"measurement": "Activity", "setting": "Mus musculus [17]", "value": "Toxic"},
      {"measurement": "Activity", "setting": "Ebolavirus [18]", "value": 57, "unit": "U/L"},
      {"measurement": "CC50 at 72 h", "setting": "[19]", "value": "≥ 50", "unit": "µM"},
      {"measurement": "CC50 at 72 h", "setting": "[20]", "value": "≥ 50", "unit": "µM"},
      {"measurement": "Activity", "setting": "[21]", "value": ">99.9", "unit": "%"},
      {"measurement": "Activity", "setting": "Ebolavirus [22]", "value": 67, "unit": "U/L"},
      {"measurement": "Activity", "setting": "Ebolavirus [23]", "value": 87, "unit": "U/L"},
      {"measurement": "CC50 at 72 h", "setting": "[24]", "value": "≥ 50", "unit": "µM"},
      {"measurement": "log10cfu", "setting": "Ebolavirus [25]", "value": 1},
      {"measurement": "Activity", "setting": "Ebolavirus [26]", "value": "Dose-dependent effect"},
      {"measurement": "EC50", "setting": "Ebolavirus [26]; Orthoebolavirus", "value": 100, "unit": "nM"},
      {"measurement": "EC90", "setting": "Ebolavirus [26]; Orthoebolavirus", "value": 330, "unit": "nM"},
      {"measurement": "Activity", "setting": "Mus musculus [27]", "value": "Toxic"},
      {"measurement": "CC50 at 72 h", "setting": "[28]", "value": "≥ 50", "unit": "µM"},
      {"measurement": "Activity", "setting": "Ebolavirus [29]", "value": 148, "unit": "U/L"},
      {"measurement": "CC50", "setting": "[30]", "value": 2500, "unit": "nM"}
    ]}
  ]
}
